According to ChEMBL document CHEMBL4312005, “Optimization of pyrrolizine-based Schiff bases with 4-thiazolidinone motif: Design, synthesis and investigation of cytotoxicity and anti-inflammatory potency” (Eur J Med Chem, 2020):

How the values were obtained:
MCF7 [1] = experiment: Antiproliferative activity against human MCF7 cells assessed as reduction in cell growth incubated for 72 hrs by MTT assay; type: functional, cell-based; conditions: MCF7, 72 h
Method in brief: (§1)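 MTT assay on MCF-7, A2780, HT29 and normal MRC5 fibroblast lines (ATCC) grown in DMEM with 10% FBS. Cells exposed to compounds for 72 h, then reduced MTT read at 570 nm.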

[2] = Selectivity index, ratio of IC50 for cytotoxicity against human MRC5 cells to IC50 for antiproliferative activity against human A2780 cells; conditions: MRC5 cells versus A2780 cells
MCF7 [3] = experiment: Antiproliferative activity against human MCF7 cells assessed as cell viability at 5 uM incubated for 48 hrs by MTT assay (reference value: 100 %); type: functional; conditions: MCF7, 48 h, read-out: Activity
Method in brief: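 Preliminary single-dose screen by MTT assay. MCF-7 cells grown in DMEM/10% FBS were exposed to 5 μM compound for 48 h, and growth% was determined. Values are mean ± S.D., n = 6.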

HT-29 = experiment: Antiproliferative activity against human HT-29 cells assessed as reduction in cell growth incubated for 72 hrs by MTT assay; type: functional, cell-based; conditions: HT-29, 72 h; method in brief: as §1
[4] = Selectivity index, ratio of IC50 for cytotoxicity against human MRC5 cells to IC50 for antiproliferative activity against human HT-29 cells; conditions: MRC5 cells versus HT-29 cells
[5] = biological target: Prostaglandin G/H synthase 1 (Homo sapiens, UniProt P23219); experiment: Inhibition of human COX1 using arachidonic acid as substrate incubated for 2 mins by ELISA method
Sequence of Prostaglandin G/H synthase 1 (P23219 whole entry): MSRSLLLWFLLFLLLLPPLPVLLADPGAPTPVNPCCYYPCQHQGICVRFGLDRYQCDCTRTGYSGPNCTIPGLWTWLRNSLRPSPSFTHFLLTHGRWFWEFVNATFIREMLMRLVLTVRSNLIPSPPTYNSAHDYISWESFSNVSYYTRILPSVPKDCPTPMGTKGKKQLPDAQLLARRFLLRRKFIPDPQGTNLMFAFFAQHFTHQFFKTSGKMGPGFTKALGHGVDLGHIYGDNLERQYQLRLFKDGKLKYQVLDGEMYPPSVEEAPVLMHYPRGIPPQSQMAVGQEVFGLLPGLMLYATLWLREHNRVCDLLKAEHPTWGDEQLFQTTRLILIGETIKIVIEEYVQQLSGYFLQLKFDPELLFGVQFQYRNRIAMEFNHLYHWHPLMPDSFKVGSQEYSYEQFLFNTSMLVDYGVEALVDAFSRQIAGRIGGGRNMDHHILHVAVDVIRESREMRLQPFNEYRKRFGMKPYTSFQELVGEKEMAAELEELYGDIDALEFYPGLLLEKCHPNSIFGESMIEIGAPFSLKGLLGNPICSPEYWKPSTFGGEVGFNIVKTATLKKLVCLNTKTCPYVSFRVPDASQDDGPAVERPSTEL

[6] = Selectivity index, ratio of IC50 for cytotoxicity against human MRC5 cells to IC50 for antiproliferative activity against human MCF7 cells; conditions: MRC5 cells versus MCF7 cells
MRC5 = experiment: Cytotoxicity against human MRC5 cells assessed as reduction in cell growth incubated for 72 hrs by MTT assay; type: cell-based; conditions: MRC5, 72 h; method in brief: as §1
A2780 = experiment: Antiproliferative activity against human A2780 cells assessed as reduction in cell growth incubated for 72 hrs by MTT assay; type: functional, cell-based; conditions: A2780, 72 h; method in brief: as §1
MCF7 [7] = experiment: Cell cycle arrest in human MCF7 cells assessed as S phase accumulation at 5 uM incubated for 24 hrs by propidium iodide based flow cytometry (reference value: 17.3 to 28.5 %); type: functional
MCF7 [8] = experiment: Induction of apoptosis in human MCF7 cells assessed as late apoptotic cells at 5 uM incubated for 24 hrs by annexin V FITC and propidium iodide staining based flow cytometry (reference value: 0 to 2.5 %); type: functional
MCF7 [9] = experiment: Cell cycle arrest in human MCF7 cells assessed as G2/M phase accumulation at 10 uM incubated for 24 hrs by propidium iodide based flow cytometry (reference value: 17.2 to 26.8 %); type: functional
MCF7 [10] = experiment: Induction of apoptosis in human MCF7 cells assessed as necrotic cells at 1 uM incubated for 24 hrs by annexin V FITC and propidium iodide staining based flow cytometry (reference value: 4.1 to […]); type: functional
MCF7 [11] = experiment: Induction of apoptosis in human MCF7 cells assessed as early apoptotic cells at 10 uM incubated for 24 hrs by annexin V FITC and propidium iodide staining based flow cytometry (reference value: 0 to 9 %); type: functional
MCF7 [12] = experiment: Cell cycle arrest in human MCF7 cells assessed as subG1 accumulation at 1 uM incubated for 24 hrs by propidium iodide based flow cytometry (reference value: 0.6 to 3 %); type: functional
Rattus norvegicus [13] = experiment: Antiinflammatory activity against albino rats assessed as inhibition of carrageenan-induced paw edema at 0.5 mmol, po measured after 4 hrs relative to control; type: functional
Method in brief: (§2)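 Carrageenan rat paw edema (Winter method) in male and female adult albino rats (100-140 g). […] Swelling inhibition expressed as % of control at 2-4 h after carrageenan injection.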

MCF7 [14] = experiment: Induction of apoptosis in human MCF7 cells assessed as late apoptotic cells at 1 uM incubated for 24 hrs by annexin V FITC and propidium iodide staining based flow cytometry (reference value: 0 to 2.5 %); type: functional
Rattus norvegicus [15] = experiment: Antiinflammatory activity against albino rats assessed as inhibition of carrageenan-induced paw edema at 0.5 mmol, po measured after 2 hrs relative to control; type: functional; method in brief: as §2
MCF7 [16] = experiment: Cell cycle arrest in human MCF7 cells assessed as S phase accumulation at 10 uM incubated for 24 hrs by propidium iodide based flow cytometry (reference value: 17.3 to 28.5 %); type: functional
MCF7 [17] = experiment: Cell cycle arrest in human MCF7 cells assessed as G1 accumulation at 5 uM incubated for 24 hrs by propidium iodide based flow cytometry (reference value: 49.6 to 55.1 %); type: functional
MCF7 [18] = experiment: Induction of apoptosis in human MCF7 cells assessed as viable cells at 5 uM incubated for 24 hrs by annexin V FITC and propidium iodide staining based flow cytometry (reference value: 76 to 95.9 %); type: functional; conditions: MCF7, 24 h, read-out: Activity
MCF7 [19] = experiment: Cell cycle arrest in human MCF7 cells assessed as G2/M phase accumulation at 5 uM incubated for 24 hrs by propidium iodide based flow cytometry (reference value: 17.2 to 26.8 %); type: functional
MCF7 [20] = experiment: Induction of apoptosis in human MCF7 cells assessed as early apoptotic cells at 1 uM incubated for 24 hrs by annexin V FITC and propidium iodide staining based flow cytometry (reference value: 0 to 9 %); type: functional
MCF7 [21] = experiment: Cell cycle arrest in human MCF7 cells assessed as G1 accumulation at 10 uM incubated for 24 hrs by propidium iodide based flow cytometry (reference value: 49.6 to 55.1 %); type: functional
MCF7 [22] = experiment: Cell cycle arrest in human MCF7 cells assessed as S phase accumulation at 1 uM incubated for 24 hrs by propidium iodide based flow cytometry (reference value: 17.3 to 28.5 %); type: functional
MCF7 [23] = experiment: Cell cycle arrest in human MCF7 cells assessed as subG1 accumulation at 10 uM incubated for 24 hrs by propidium iodide based flow cytometry (reference value: 0.6 to 3 %); type: functional
MCF7 [24] = experiment: Induction of apoptosis in human MCF7 cells assessed as necrotic cells at 5 uM incubated for 24 hrs by annexin V FITC and propidium iodide staining based flow cytometry (reference value: 4.1 to […]); type: functional
MCF7 [25] = experiment: Induction of apoptosis in human MCF7 cells assessed as early apoptotic cells at 5 uM incubated for 24 hrs by annexin V FITC and propidium iodide staining based flow cytometry (reference value: 0 to 9 %); type: functional
MCF7 [26] = experiment: Induction of apoptosis in human MCF7 cells assessed as viable cells at 1 uM incubated for 24 hrs by annexin V FITC and propidium iodide staining based flow cytometry (reference value: 76 to 95.9 %); type: functional; conditions: MCF7, 24 h, read-out: Activity
MCF7 [27] = experiment: Induction of apoptosis in human MCF7 cells assessed as viable cells at 10 uM incubated for 24 hrs by annexin V FITC and propidium iodide staining based flow cytometry (reference value: 76 to 95.9 %); type: functional; conditions: MCF7, 24 h, read-out: Activity
MCF7 [28] = experiment: Cell cycle arrest in human MCF7 cells assessed as G1 accumulation at 1 uM incubated for 24 hrs by propidium iodide based flow cytometry (reference value: 49.6 to 55.1 %); type: functional
MCF7 [29] = experiment: Induction of apoptosis in human MCF7 cells assessed as necrotic cells at 10 uM incubated for 24 hrs by annexin V FITC and propidium iodide staining based flow cytometry (reference value: 4.1 to […]); type: functional
MCF7 [30] = experiment: Induction of apoptosis in human MCF7 cells assessed as late apoptotic cells at 10 uM incubated for 24 hrs by annexin V FITC and propidium iodide staining based flow cytometry (reference value: 0 to 2.5 %); type: functional
MCF7 [31] = experiment: Cell cycle arrest in human MCF7 cells assessed as subG1 accumulation at 5 uM incubated for 24 hrs by propidium iodide based flow cytometry (reference value: 0.6 to 3 %); type: functional
MCF7 [32] = experiment: Cell cycle arrest in human MCF7 cells assessed as G2/M phase accumulation at 1 uM incubated for 24 hrs by propidium iodide based flow cytometry (reference value: 17.2 to 26.8 %); type: functional
Rattus norvegicus [33] = experiment: Antiinflammatory activity against albino rats assessed as inhibition of carrageenan-induced paw edema at 25 mg/kg, po measured after 2 hrs relative to control; type: functional; method in brief: as §2
Rattus norvegicus [34] = experiment: Antiinflammatory activity against albino rats assessed as inhibition of carrageenan-induced paw edema at 25 mg/kg, po measured after 4 hrs relative to control; type: functional; method in brief: as §2

N#Cc1c(/N=C/c2cccs2)c(C(=O)Nc2ccc(Br)cc2)n2c1CCC2
IC50 (MCF7 [1]): 9.41 µM
selectivity ratio [2]: 1 to 10
viability at 5 µM (MCF7 [3]): 77%
IC50 (HT-29): 3.65 µM
selectivity ratio [4]: 1 to 10
IC50 [5]: > 100 µM
selectivity ratio [6]: 1 to 10
IC50 (MRC5): 23.1 µM
IC50 (A2780): 19.3 µM

N#Cc1c(/N=C/c2ccco2)c(C(=O)Nc2ccc(Br)cc2)n2c1CCC2
Activity (MCF7 [7]): 53.6%
Activity (MCF7 [8]): 6.3%
Activity (MCF7 [9]): 23%
IC50 (MCF7 [1]): 6.89 µM
Activity (MCF7 [10]): 11.4%
selectivity ratio [2]: 1 to 10
viability at 5 µM (MCF7 [3]): 64%
Activity (MCF7 [11]): 7.2%
Activity (MCF7 [12]): 1.1%
inhibition (INH) (Rattus norvegicus [13]): 35.79%
Activity (MCF7 [14]): 8.8%
inhibition (INH) (Rattus norvegicus [15]): 18.83%
Activity (MCF7 [16]): 51.5%
Activity (MCF7 [17]): 25.5%
IC50 (HT-29): 2.04 µM
viability at 5 µM (MCF7 [18]): 67%
selectivity ratio [4]: 1 to 10
Activity (MCF7 [19]): 21.8%
Activity (MCF7 [20]): 12.8%
Activity (MCF7 [21]): 25%
Activity (MCF7 [22]): 53.7%
IC50 [5]: 13.2 µM
Activity (MCF7 [23]): 0.4%
Activity (MCF7 [24]): 15.2%
Activity (MCF7 [25]): 11.5%
viability at 1 µM (MCF7 [26]): 67%
selectivity ratio [6]: 1 to 10
IC50 (MRC5): 15.7 µM
IC50 (A2780): 12.2 µM
viability at 10 µM (MCF7 [27]): 71.2%
Activity (MCF7 [28]): 24.5%
Activity (MCF7 [29]): 16.4%
Activity (MCF7 [30]): 5.3%
Activity (MCF7 [31]): 0.4%
Activity (MCF7 [32]): 22.1%

CCC1SCC(=O)N1c1c(C#N)c2n(c1C(=O)Nc1ccc(Cl)cc1)CCC2 (centres undefined)
IC50 (MCF7 [1]): 0.21 µM
selectivity ratio [2]: 3 to 15
inhibition (INH) (Rattus norvegicus [13]): 32.48%
inhibition (INH) (Rattus norvegicus [15]): 21.76%
IC50 (HT-29): 0.2 µM
IC50 [5]: > 100 µM
selectivity ratio [6]: 3 to 15
IC50 (MRC5): 0.91 µM
IC50 (A2780): 0.31 µM

CCC1SCC(=O)N1c1c(C#N)c2n(c1C(=O)Nc1ccccc1)CCCC2 (centres undefined)
IC50 (MCF7 [1]): 0.84 µM
IC50 (HT-29): 2.06 µM
IC50 [5]: 65.4 µM
selectivity ratio [6]: 3 to 15
IC50 (MRC5): 11.1 µM
IC50 (A2780): 4.24 µM

CCC1SCC(=O)N1c1c(C#N)c2n(c1C(=O)Nc1ccc(C)cc1)CCC2 (centres undefined)
IC50 (MCF7 [1]): 0.47 µM
selectivity ratio [2]: 3 to 15
IC50 (HT-29): 0.12 µM
IC50 [5]: > 100 µM
selectivity ratio [6]: 3 to 15
IC50 (MRC5): 1.7 µM
IC50 (A2780): 0.11 µM

Cc1ccc(-c2cc(C(F)(F)F)nn2-c2ccc(S(N)(=O)=O)cc2)cc1 [CELECOXIB]
inhibition in vivo at 25 mg/kg (Rattus norvegicus [33]): 37%
inhibition in vivo at 25 mg/kg (Rattus norvegicus [34]): 67.4%

CS(=O)(=O)CCNCc1ccc(-c2ccc3ncnc(Nc4ccc(OCc5cccc(F)c5)c(Cl)c4)c3c2)o1 [LAPATINIB]
IC50 (HT-29): 12.7 µM
IC50 (MRC5): 13.7 µM

CC/C=N/c1c(C#N)c2n(c1C(=O)Nc1ccc(Br)cc1)CCC2
IC50 (MCF7 [1]): 0.14 µM
selectivity ratio [2]: 24 to 152
viability at 5 µM (MCF7 [3]): 49%
IC50 (HT-29): 0.89 µM
selectivity ratio [4]: 24 to 152
IC50 [5]: 14.2 µM
selectivity ratio [6]: 24 to 152
IC50 (MRC5): 21.2 µM
IC50 (A2780): 0.27 µM
